The values below come from ChEMBL document CHEMBL1150144, “Total synthesis and biological evaluation of (5Z,9Z)-5,9-hexadecadienoic acid, an inhibitor of human topoisomerase I” (J Nat Prod, 2002).

The subject of assay [1] is Staphylococcus aureus. The assay is described as follows: Antimicrobial activity against Staphylococcus aureus ATCC 25923 after overnight incubation. The assay is classed as functional. The essentials: (§1)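 MIC read after overnight incubation of fatty acid with each organism at 37 °C. Endpoint was the highest dilution preventing growth, compared with an uninoculated chemical-control well. Data come from at least three separate experiments in duplicate.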

Assay [2] relates to Enterococcus faecalis. Kind of assay: Antimicrobial activity against Streptococcus faecalis ATCC 29212 after overnight incubation. In kind it is functional. The essentials: as §1
For assay [3], the system named is Pseudomonas aeruginosa. The assay is described as follows: Antimicrobial activity against Pseudomonas aeruginosa ATCC 27853 after overnight incubation. The assay is classed as functional. The essentials: as §1
Assay [4] relates to Escherichia coli. The assay is described as follows: Antimicrobial activity against Escherichia coli ATCC 25922 after overnight incubation. In kind it is functional. In a few lines: as §1
The target of assay [5] is T1, DNA topoisomerase 1 (Homo sapiens) (UniProt P11387).
T1 sequence (whole entry): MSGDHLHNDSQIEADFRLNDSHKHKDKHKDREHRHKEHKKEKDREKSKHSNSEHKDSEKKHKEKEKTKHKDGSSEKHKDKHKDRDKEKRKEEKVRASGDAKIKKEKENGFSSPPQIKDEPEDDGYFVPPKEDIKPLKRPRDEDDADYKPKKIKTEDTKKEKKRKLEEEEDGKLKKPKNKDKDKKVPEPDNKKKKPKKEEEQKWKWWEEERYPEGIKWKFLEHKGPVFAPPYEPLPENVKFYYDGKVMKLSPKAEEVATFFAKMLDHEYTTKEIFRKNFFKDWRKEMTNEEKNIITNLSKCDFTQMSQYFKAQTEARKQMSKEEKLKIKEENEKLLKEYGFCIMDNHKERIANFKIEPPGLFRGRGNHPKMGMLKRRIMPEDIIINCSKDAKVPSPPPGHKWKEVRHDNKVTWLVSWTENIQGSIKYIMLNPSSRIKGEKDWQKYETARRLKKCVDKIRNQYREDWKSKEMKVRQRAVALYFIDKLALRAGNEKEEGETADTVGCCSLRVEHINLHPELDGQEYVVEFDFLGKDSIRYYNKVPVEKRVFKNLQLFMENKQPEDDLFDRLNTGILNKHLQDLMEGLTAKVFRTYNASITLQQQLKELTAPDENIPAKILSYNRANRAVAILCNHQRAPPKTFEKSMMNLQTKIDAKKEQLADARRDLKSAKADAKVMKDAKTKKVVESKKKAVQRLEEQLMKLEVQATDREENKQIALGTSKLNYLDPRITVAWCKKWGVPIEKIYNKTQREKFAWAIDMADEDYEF
Kind of assay: Inhibition of human DNA topoisomerase 1 assessed as inhibition of uncoiling of supercoiled Tetrahymena pHOT1 DNA at 800 uM after 30 mins by agarose gel electrophoresis. In a few lines:
(§2)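 Human placental topoisomerase I (1 unit relaxes 0.5 µg DNA in 15 min at 37 °C) was used with 0.25 µg supercoiled pHOT1 plasmid. Fatty acids in DMSO were tested at final 1000, 800, 500, 100 and 10 µM for 30 min at 37 °C. Reactions were stopped with SDS, then proteinase K (final 0.05 mg/mL, 30 min, 37 °C). Products were run on 1% agarose, stained with ethidium bromide, and bands imaged and quantitated.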

The target in assay [6] is T2, DNA topoisomerase 1 (Homo sapiens, UniProt P11387).
T2 sequence (P11387 whole entry): T1 sequence (whole entry)
The assay is described as follows: Inhibition of human DNA topoisomerase 1.

The target of assay [7] is T2, DNA topoisomerase 1. The assay is described as follows: Inhibition of DNA topoisomerase 1.
Assay [8] concerns the target T1, DNA topoisomerase 1 (Homo sapiens). The assay is described as follows: Inhibition of human DNA topoisomerase 1 assessed as inhibition of uncoiling of supercoiled Tetrahymena pHOT1 DNA at […] after 30 mins by agarose gel electrophoresis.
The target is the same in assay [9]. The assay is described as follows: Inhibition of human DNA topoisomerase 1 assessed as inhibition of uncoiling of supercoiled Tetrahymena pHOT1 DNA at > 1000 uM after 30 mins by agarose gel electrophoresis. The essentials: as §2

What is called MIC is the smallest concentration in the dilution series that meets the test's criterion for growth inhibition. The IC50 is the point on the concentration scale where inhibition reaches its midpoint. A low value points to inhibition by little substance.

≈ marks a conversion by molar mass, not a printed value. Calls of active or inactive are those of the source.

`CCCCCC/C=C\CC/C=C\CCCC(=O)O`: the figures for the minimal inhibitory concentration (MIC) in [1] and in assay [2] were 80 µM (≈ 20.2 µg/mL) and 200 µM (≈ 50.5 µg/mL), respectively. Moreover, the result in assay [3] and in assay [4] was inactive. The inhibition result in [5] was “Active”.
`CCCCCCCCCCCCCCCCC/C=C\CC/C=C\CCCC(=O)O` yielded an IC50 in [6] of 0.9 µM.
Compound `CCCCCCCC/C=C/CCCCCCCC(=O)O` [ELAIDIC ACID] gave a half-inhibitory concentration (IC50) in assay [7] above 1000 µM.
As for `CCCCCCCCCCCCCCCC(=O)O` [PALMITIC ACID], the minimum inhibitory concentration (MIC) in [1], in assay [2], in [3] and in assay [4] was above 400 µM each time. Further, in [8], the inhibition entry is “inactive”.
Turning to `CCCCCCC#CCCC#CCCCC(=O)O`, the inhibition result in [9] is “inactive”.
Take `CC(C)CCC/C=C\CC/C=C\CCCC(=O)O`: the MIC in assay [1] worked out at 240 µM (≈ 60.6 µg/mL); in [2] it was 160 µM (≈ 40.4 µg/mL).
Turning to `CCCCCCCC/C=C\CCCCCCCC(=O)O` [OLEIC ACID], the IC50 in [7] was 31 µM. In other words, the double-digit micromolar range.
